# Bioassay records: PubChem BioAssay, Sanford-Burnham Center for Chemical Genomics
# SENP7 block = SENP7 protease inhibitors, primary screen, biochemical, luminescence, uHTS; recombinant SENP7, Z-RLRGG-aminoluciferin luminescence, 40 min; inhibition, % at 5 µM; 1.5% of 330,000 active;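 active = inhibition above about 50% at the single test dose, limit read from the data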
# Target sequence (Q9BQF6 706-1050 limits assumed): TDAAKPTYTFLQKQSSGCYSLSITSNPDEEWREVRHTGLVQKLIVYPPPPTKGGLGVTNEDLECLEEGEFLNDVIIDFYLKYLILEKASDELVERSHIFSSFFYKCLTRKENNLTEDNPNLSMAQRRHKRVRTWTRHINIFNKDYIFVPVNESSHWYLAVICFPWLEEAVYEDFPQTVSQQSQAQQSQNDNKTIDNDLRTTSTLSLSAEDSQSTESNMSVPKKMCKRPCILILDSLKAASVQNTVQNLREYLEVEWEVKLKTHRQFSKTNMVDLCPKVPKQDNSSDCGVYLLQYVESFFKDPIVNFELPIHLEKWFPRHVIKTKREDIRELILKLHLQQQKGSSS
# Apaf-1 inh = inhibitors of human Apaf-1 apoptosome, primary screen, biochemical, DEVD-Rh110 fluorescence, uHTS. inhibition, % at 20 µM. 0.71% of 330,000 active. AID 489030, 2010. reconstituted apoptosome caspase-3 activity. Apoptotic protease-activating factor 1 (Homo sapiens), O14727; active = inhibition of at least 40% at 20 µM
#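 System: reconstituted apoptosome with Apaf-1, cytochrome c, caspase-9, procaspase-3, dATP; Signal: Rh110 fluorescence intensity; Schedule: 30 min compound preincubation, 50 min activation, room temperature; Reagent: cytochrome c trigger plus (Z-DEVD)2-Rh110 caspase-3 substrate.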
# SENP8 block-1 = SENP8 protease inhibitors, primary screen, biochemical, luminescence | Sentrin-specific protease 8 (Homo sapiens), Q96LD8 | purified SENP8, Z-RLRGG-aminoluciferin cleavage | inhibition, % at 10 µM | 1.2% of 330,000 active | AID 2540, 2010; in the data active = inhibition above about 50%
# Target sequence (Q96LD8 whole entry, looked up): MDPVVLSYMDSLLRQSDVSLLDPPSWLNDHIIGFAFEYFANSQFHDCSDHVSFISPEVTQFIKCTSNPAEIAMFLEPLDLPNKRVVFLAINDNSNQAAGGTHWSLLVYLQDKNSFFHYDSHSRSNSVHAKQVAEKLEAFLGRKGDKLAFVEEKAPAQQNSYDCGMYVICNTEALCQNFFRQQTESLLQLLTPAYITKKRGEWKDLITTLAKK
# SENP6 inh = SENP6 protease inhibitors, primary screen, biochemical, luminescence, uHTS; inhibition, % at 10 µM; Recombinant SENP6 catalytic domain, aminoluciferin luminescence; Sentrin-specific protease 6 (Homo sapiens), Q9GZR1; 1.8% of 330,000 active;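 active = inhibition above about 50% at the single tested dose, limit read from the data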
# UBC13 polyUb = UBC13 polyubiquitin chain formation inhibitors, primary screen, biochemical, TR-FRET, uHTS; Ubiquitin-conjugating enzyme E2 N (Homo sapiens), P61088; inhibition, % at 20 µM; 0.47% of 330,000 active; in the data active = inhibition above about 45%, passing the limit was not always enough
# SENP8 block-2 = human SENP8 protease inhibitors, primary screen, biochemical, fluorescence, Nedd8 protein substrate, uHTS; inhibition, % at 20 µM; AID 602440, 2012; recombinant SENP8; 0.64% of 360,000 active; Sentrin-specific protease 8 (Homo sapiens), Q96LD8; in the data active = inhibition mostly above about 40%, no sharp cut-off; inactive = mostly below about 27%
# Hits are given with their value; n = inactive; x = not tested or not shown. In the library only some 3% were active in any assay of this set; here they are far more common.
SMILES,SENP7 block,Apaf-1 inh,SENP8 block-1,SENP6 inh,UBC13 polyUb,SENP8 block-2
Cc1ccc(-c2csc(NC(=O)C3=COCCO3)n2)cc1,59,n,n,70,n,n
CCOC(=O)c1c(C)[nH]c(N=Nc2ccc(OC)cc2)c1C,n,n,n,61,n,49
Cc1cccc(CSc2ccc(-c3ccco3)nn2)c1,n,n,n,52,n,n
O=C1Nc2ccccc2/C1=N\N=C\c1ccc(O)c(O)c1,n,n,n,n,n,57
Cc1c(C(=O)OCC(=O)NC(=O)NC2CCCCC2)cccc1[N+](=O)[O-],n,n,n,n,n,n
CCOC(=O)CN(C(=O)c1snc(C(N)=O)c1N)C(C(=O)NCCC(C)C)c1ccc(C)cc1 (stereo not given),x,x,x,x,x,n
Cc1cc(C)n2c(Nc3ccc4c(c3)OCCO4)c(CCc3ccccc3)nc2n1,x,x,x,x,x,n
C=CC(=O)Nc1ccc(Nc2nc(NC3CCC(N(C)C)CC3)nc3c2ncn3C(C)C)cc1 (stereo not given),n,46,n,n,n,n
O=C(O)c1cc(NN=Nc2cccc([N+](=O)[O-])c2)cc([N+](=O)[O-])c1,n,n,57,77,n,n
O=C(c1cc(-c2ccccc2O)on1)N1CCCCCC1,n,n,n,n,n,n
N#Cc1c(N)n(-c2cccc(O)c2)c2nc3ccccc3nc12,n,n,n,n,n,n
COC1=C(C)C(=O)C2=C(C1=O)C1C3CC4=C(C(=O)C(OC)=C(C)C4=O)C(CNC(=O)C(C)=O)N3C(C#N)C(C2)N1C (stereo not given),x,x,x,x,x,54.9
COC(=O)CCC(=O)OC1(C)C(=O)C=C2C=C(C3CC3)N(C3CCCCC3)C=C2C1=O (stereo not given),n,62.4,n,n,n,n
NC(=O)c1cnn(-c2cc(Oc3ccccc3)ncn2)c1N,n,n,n,n,n,n
COc1ccc(/C=C\c2nc(=O)c3ccccc3o2)cc1,62.8,n,66.2,72.2,n,n
CCOC(=O)C1(C)CCN1C(=O)c1cc(F)ccc1C (stereo not given),x,x,x,x,x,n
Cc1[nH]c(=O)c(Cc2ccccc2)c(O)c1C#N,n,n,n,n,n,n
CCCCCCCCN1C(=O)[C@H](CC(=O)NCc2ccccc2)C[C@@]2(C(=O)OC)CCCCC=C12,x,x,x,x,x,n
O=C1NC(=Nc2ccccc2)S/C1=C\c1cccs1,n,n,59.2,69.4,n,n
Cc1[nH][nH]c(=O)c1N=Nc1ccccc1Cl,n,n,n,n,n,n
O=C(O)c1cccc(NC(=S)NC(=O)c2ccc3ccccc3c2)c1,71,n,87,93,n,n
COc1cccc(-c2cnc3c(NC=O)cc(-c4ccncc4)cn23)c1,x,x,x,x,x,n
CNC[C@H]1OCc2ccccc2-c2ccccc2C(=O)N([C@@H](C)CO)C[C@H]1C,x,x,x,x,x,n
CCOC(=O)C(=O)N(C)c1c(CC)nc2c(OCCC3CCCCC3)cccn12,x,x,x,x,x,n
CC(C)CNc1ncnc2c1ncn2[C@H]1CN(CCc2ccccc2)C[C@@H](CO)O1,x,x,x,x,x,n
SMILES,SENP7 block,Apaf-1 inh,SENP8 block-1,SENP6 inh,UBC13 polyUb,SENP8 block-2
O=C(CCn1c(=S)[nH]c2ccccc2c1=O)NCCc1ccccc1,n,n,n,n,n,n
C[C@@H]1CN([C@@H](C)CO)C(=O)CCCn2cc(nn2)CO[C@H]1CN(C)C(=O)Oc1ccccc1,x,x,x,x,x,n
O=S1(=O)CC(N2CC=CC2)CN1Cc1cn(Cc2ccc(Cl)cc2)nn1 (stereo not given),x,x,x,x,x,n
CCOC(=O)C1Nc2ccc(C)cc2C2C=CCC12 (stereo not given),n,n,n,n,n,n
Nc1c(O)cccc1C(=O)O,n,53,n,n,n,n
O=C1CC(c2ccc(O)c(O)c2)Oc2c1ccc(O)c2O (stereo not given),n,n,n,n,n,51
Cc1cccc(N=Nc2c(C)[nH]n(C(N)=S)c2=O)c1C,n,n,65,77,n,x
Nc1c(Cl)ncnc1N/N=C/c1ccc(O)cc1,96,n,95,96,n,n
C/C(=N\OC(=O)c1ccc(F)cc1)c1ccc(F)c(F)c1,92,n,73,80,n,n
O=CNc1cc(-c2cccc(F)c2)cn2c(-c3ccc(F)c(Cl)c3)cnc12,x,x,x,x,x,n
O=C(O)c1ccc(N=N/C(=N\Nc2ccc(C(=O)O)cc2)c2ccccc2)cc1,n,n,n,n,n,45
O=C(NC(=S)Nc1ccc2c(c1)C(=O)c1ccccc1C2=O)c1ccc(F)cc1,64,n,52,78,n,x
O=C(c1[nH]c(C(F)(F)F)nc1-c1ccccc1)N1CCN(c2cccc(C(F)(F)F)n2)CC1,x,x,x,x,x,n
C/C(=N/Nc1ccc(C(=O)O)cc1)c1ccc(O)c(O)c1O,n,n,n,n,n,47
CCOc1ccc2oc(C(=O)Nc3ccc(C)cn3)c(C)c2c1,x,x,x,x,x,n
COc1cc(OC)c2c(c1)C(=O)c1cc(OC)cc(OC)c1C2=O,n,n,n,n,n,57.4
c1ccc2sc(SCc3ccc(-c4nnco4)cc3)nc2c1,89,n,89,96,n,n
CCc1ccc(/C=C2\SC(=S)N(CCCC(=O)N3CCN(C)CC3)C2=O)cc1,x,x,x,x,x,41
Oc1cccc2ccc(/C=C/c3cccs3)nc12,95,n,88,96,n,n
Cc1cccc(NC(=O)c2ccc(N3CCCCC3)c([N+](=O)[O-])c2)n1,73,n,n,76,n,n
Cc1[nH]c2ccccc2c1C(=O)C(=O)NCc1nnnn1-c1ccc(F)cc1,x,x,x,x,x,n
O=C(/C=C/[C@H]1O[C@@H](n2ccc(=O)[nH]c2=O)[C@H](O)[C@@H]1O)N[C@@H](Cc1ccccc1)C(=O)O,x,x,x,x,x,n
COc1ccc(-c2cc(C(=O)NCc3ccc(F)cc3)[nH]n2)c(C)c1,x,x,x,x,x,n
C/C(=N/NC(=O)c1cc2ccccc2cc1O)c1ccco1,n,n,52,74,n,n
